Test results: ChEMBL document CHEMBL5620421, “2,6-Disubstituted 7-(naphthalen-2-ylmethyl)-7H-purines as a new class of potent antitubercular agents inhibiting DprE1” (Eur J Med Chem, 2023)
≈ marks a conversion by molar mass, not a printed value. Calls of active or inactive are those of the source. The calls are words filed in the database; no cut-off is given here.

What was measured:
[1] = tested on: Mycobacterium tuberculosis; assay: Antibacterial activity against Mycobacterium tuberculosis H37Rv assessed as inhibition of bacterial growth by micro-broth dilution method; format: functional
Method in brief: (§1)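 Micromethod MIC in Sula's semisynthetic medium. MIC is the lowest concentration inhibiting >99% of the mycobacterial population. Isoniazid was the standard drug.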

Mycobacterium kansasii [2] = assay: Antitubercular activity against Mycobacterium kansasii CNCTC My 235/80 assessed as inhibition of bacterial growth measured after 7 days of incubation by Sulas semisynthetic medium based assay; format: functional; conditions: CNCTC My 235/80, 168 h, time 7 day
Method in brief: (§2)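 Micromethod in Sula's semisynthetic medium. MIC is the lowest concentration inhibiting >99% of the mycobacterial population. Isoniazid was the standard.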

Klebsiella pneumoniae [3] = assay: Antibacterial activity against ESBL positive Klebsiella pneumoniae C1914 assessed as inhibition of bacterial growth incubated for 24 to 48 hrs by microdilution broth method; format: functional, organism-based; conditions: time 24-48 hrs
Method in brief: (§3)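 Clinical isolates kept at –70 °C and subcultured twice on Mueller-Hinton agar, using the second subculture. Broth microdilution in Mueller-Hinton broth at pH 7.4 with two-fold serial compound dilutions and DMSO ≤1% final. Inoculum was 10 μL of a 1.5 × 10⁸ CFU/mL suspension. Incubated at 36 °C ± 1 °C and read at 24 h and 48 h. MIC taken as 95% growth inhibition.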

[4] = tested on: Mycobacterium tuberculosis; assay: Antitubercular activity against Mycobacterium tuberculosis CNCTC My 331/88 (H37Rv) assessed as inhibition of bacterial growth measured after 21 days of incubation by Sulas semisynthetic medium based assay; format: functional; conditions: 504 h, time 21 day; method in brief: as §1
Enterococcus faecium = assay: Antibacterial activity against vancomycin-resistant Enterococcus faecium assessed as inhibition of bacterial growth incubated for 24 to 48 hrs by microdilution broth method; format: functional, organism-based; conditions: time 24-48 hrs
Method in brief: (§4)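 Clinical isolates, stored at −70 °C, were passaged twice on Mueller-Hinton agar. Broth microdilution in Mueller-Hinton broth, pH 7.4, with twofold serial dilutions. DMSO was at most 1% final. Inoculum 1.5 × 10⁸ CFU/mL suspension. MIC is 95% growth inhibition, read after 24 and 48 h at 36 °C.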

[5] = Selectivity index, ratio of IC50 for cytotoxicity against human HepG2 cells by MTT assay to MIC99 for antitubercular activity against Mycobacterium tuberculosis CNCTC My 331/88 (H37Rv) assessed as inhibition of bacterial growth measured after 14 days of incubation; format: functional; conditions: time 14 day
Method in brief: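 HepG2 cells, 15 × 10³/well, were attached overnight and exposed 24 h to serial dilutions (DMSO ≤1%). Read by MTT at 0.5 mg/mL for 1 h and 570 nm. IC50 from 4-parameter regression, three independent experiments in triplicate. SI is HepG2 IC50 divided by H37Rv MIC99.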

Staphylococcus aureus [6] = assay: Antibacterial activity against Staphylococcus aureus C1947 assessed as inhibition of bacterial growth incubated for 24 to 48 hrs by microdilution broth method; format: functional, organism-based; conditions: time 24-48 hrs; method in brief: as §3
Mycobacterium kansasii [7] = assay: Antitubercular activity against Mycobacterium kansasii CNCTC My 235/80 assessed as inhibition of bacterial growth measured after 14 days of incubation by Sulas semisynthetic medium based assay; format: functional; conditions: CNCTC My 235/80, 336 h, time 14 day; method in brief: as §2
Staphylococcus aureus [8] = assay: Antibacterial activity against methicilin-resistant Staphylococcus aureus C1923 assessed as inhibition of bacterial growth incubated for 24 to 48 hrs by microdilution broth method; format: functional, organism-based; conditions: time 24-48 hrs; method in brief: as §4
[9] = tested on: Mycobacterium tuberculosis; assay: Antitubercular activity against Mycobacterium tuberculosis CNCTC My 331/88 (H37Rv) assessed as inhibition of bacterial growth measured after 14 days of incubation by Sulas semisynthetic medium based assay; format: functional; conditions: 336 h, time 14 day; method in brief: as §1
Escherichia coli = assay: Antibacterial activity against Escherichia coli A1235 assessed as inhibition of bacterial growth incubated for 24 to 48 hrs by microdilution broth method; format: functional, organism-based; conditions: time 24-48 hrs; method in brief: as §3
Mycobacterium avium [10] = assay: Antitubercular activity against Mycobacterium avium CNCTC My 330/88 assessed as inhibition of bacterial growth measured after 14 days of incubation by Sulas semisynthetic medium based assay; format: functional; conditions: CNCTC My 330/88, 336 h, time 14 day
Method in brief: (§5)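 M. avium was tested by the micromethod in Sula's semisynthetic medium. Compounds in DMSO at 1000 to 0.5 μmol/L. Incubation at 37 °C, read at 14 and 21 days. MIC is the lowest concentration giving >99% growth inhibition.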

Mycobacterium avium [11] = assay: Antitubercular activity against Mycobacterium avium CNCTC My 330/88 assessed as inhibition of bacterial growth measured after 21 days of incubation by Sulas semisynthetic medium based assay; format: functional; conditions: CNCTC My 330/88, 504 h, time 21 day; method in brief: as §5
HepG2 = assay: Cytotoxicity against human HepG2 cells incubated for 24 hrs by MTT assay; format: functional, cell-based; conditions: HepG2, 24 h
Method in brief: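 HepG2 cells in DMEM with 10% FBS, seeded at 15 × 10³ cells/well and attached overnight. Exposed for 24 h to serial dilutions prepared from DMSO stocks, final DMSO ≤1%. Then given fresh medium with 0.5 mg/mL MTT for 1 h at 37 °C. Formazan dissolved in DMSO and read at 570 nm. IC50 from 4-parameter nonlinear regression; three independent experiments in triplicate, mean ± SD.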

Klebsiella pneumoniae [12] = assay: Antibacterial activity against ESBL negative Klebsiella pneumoniae C1950 assessed as inhibition of bacterial growth incubated for 24 to 48 hrs by microdilution broth method; format: functional, organism-based; conditions: time 24-48 hrs; method in brief: as §3
Pseudomonas aeruginosa = assay: Antibacterial activity against multidrug-resistant Pseudomonas aeruginosa A1245 assessed as inhibition of bacterial growth incubated for 24 to 48 hrs by microdilution broth method; format: functional, organism-based; conditions: time 24-48 hrs; method in brief: as §4
[13] = tested on: Staphylococcus epidermidis; assay: Antibacterial activity against Staphylococcus epidermidis C1936 assessed as inhibition of bacterial growth incubated for 24 to 48 hrs by microdilution broth method; format: functional, organism-based; conditions: time 24-48 hrs; method in brief: as §3
Mycobacterium kansasii [14] = assay: Antitubercular activity against Mycobacterium kansasii CNCTC My 235/80 assessed as inhibition of bacterial growth measured after 21 days of incubation by Sulas semisynthetic medium based assay; format: functional; conditions: CNCTC My 235/80, 504 h, time 21 day; method in brief: as §2
[15] = tested on: Mycobacterium tuberculosis; assay: Antibacterial activity against Mycobacterium tuberculosis H37Rv (ATCC 27294) assessed as inhibition of bacterial growth incubated for 14 days; format: functional; conditions: 336 h, time 14 day; method in brief: as §1

Row | SMILES | MIC [1] [ng/mL] | MIC99 (Mycobacterium kansasii [2]) [µM] | Activity (Klebsiella pneumoniae [3]) | MIC99 [4] [µM] | Activity (Enterococcus faecium) | Selectivity Index [5] | Activity (Staphylococcus aureus [6]) | MIC99 (Mycobacterium kansasii [7]) [µM] | Activity (Staphylococcus aureus [8]) | MIC99 [9] [µM] | Activity (Escherichia coli) | MIC99 (Mycobacterium avium [10]) [µM] | MIC99 (Mycobacterium avium [11]) [µM] | IC50 (HepG2) [µM] | Activity (Klebsiella pneumoniae [12]) | Activity (Pseudomonas aeruginosa) | Activity [13] | MIC99 (Mycobacterium kansasii [14]) [µM] | MIC [15] [ng/mL]
1 | C[C@H]1COC2(CCN(c3nc(=O)c4cc(C(F)(F)F)cc([N+](=O)[O-])c4s3)CC2)O1 [BTZ-043] | 1 (≈ 2.32 nM) | – | – | – | – | – | – | – | – | – | – | – | – | – | – | – | – | – | –
2 | O=c1nc(N2CCN(CC3CCCCC3)CC2)sc2c([N+](=O)[O-])cc(C(F)(F)F)cc12 [MACOZINONE] | ≤ 0.19 | – | – | – | – | – | – | – | – | – | – | – | – | – | – | – | – | – | –
3 | CCCNc1nc(N2CCOCC2)nc2ncn(Cc3ccc4ccccc4c3)c12 | – | 8 (≈ 3.22 µg/mL) | inactive | 4 (≈ 1.61 µg/mL) | inactive | 10.1 | inactive | 8 (≈ 3.22 µg/mL) | inactive | 4 (≈ 1.61 µg/mL) | inactive | 125 (≈ 50.3 µg/mL) | 125 (≈ 50.3 µg/mL) | 40.5 | inactive | inactive | inactive | 16 (≈ 6.44 µg/mL) | –
4 | Clc1nc(N2CCOCC2)nc2ncn(Cc3ccc4ccccc4c3)c12 | – | 16 (≈ 6.08 µg/mL) | inactive | 16 (≈ 6.08 µg/mL) | inactive | 4.09 | inactive | 32 (≈ 12.2 µg/mL) | inactive | 16 (≈ 6.08 µg/mL) | inactive | > 500 | > 500 | 65.6 | inactive | inactive | inactive | 64 (≈ 24.3 µg/mL) | –
5 | COc1ncnc(Cn2cc(C(=O)NCCO)c3ncc(C)cc32)c1C [TBA-7371] | – | – | – | – | – | – | – | – | – | – | – | – | – | – | – | – | – | – | 640 (≈ 1800 nM)
6 | CNc1nc(N2CCOCC2)nc2ncn(Cc3ccc4ccccc4c3)c12 | – | 8 (≈ 3 µg/mL) | inactive | 4 (≈ 1.5 µg/mL) | inactive | 14.7 | inactive | 8 (≈ 3 µg/mL) | inactive | 4 (≈ 1.5 µg/mL) | inactive | > 500 | > 500 | 58.8 | inactive | inactive | inactive | 8 (≈ 3 µg/mL) | –
7 | CSc1nc(N2CCOCC2)nc2ncn(Cc3ccc4ccccc4c3)c12 | – | 32 (≈ 12.5 µg/mL) | inactive | 8 (≈ 3.13 µg/mL) | inactive | 5.3 | inactive | 64 (≈ 25.1 µg/mL) | inactive | 8 (≈ 3.13 µg/mL) | inactive | > 500 | > 500 | 42.4 | inactive | inactive | inactive | 64 (≈ 25.1 µg/mL) | –
8 | CN(C)c1nc(N2CCOCC2)nc2ncn(Cc3ccc4ccccc4c3)c12 | – | 32 (≈ 12.4 µg/mL) | inactive | 16 (≈ 6.22 µg/mL) | inactive | 6.99 | inactive | 64 (≈ 24.9 µg/mL) | inactive | 8 (≈ 3.11 µg/mL) | inactive | 500 (≈ 194 µg/mL) | 500 (≈ 194 µg/mL) | 55.9 | inactive | inactive | inactive | 125 (≈ 48.6 µg/mL) | –
9 | CCNc1nc(N2CCOCC2)nc2ncn(Cc3ccc4ccccc4n3)c12 | – | 64 (≈ 24.9 µg/mL) | inactive | 8 (≈ 3.12 µg/mL) | inactive | 24.08 | inactive | 64 (≈ 24.9 µg/mL) | inactive | 4 (≈ 1.56 µg/mL) | inactive | > 250 | > 250 | 96.4 | inactive | inactive | inactive | 64 (≈ 24.9 µg/mL) | –
10 | CC(C)c1ccc(Cn2cnc3nc(N4CCOCC4)[nH]c(=O)c32)cc1 | – | > 500 | inactive | 32 (≈ 11.3 µg/mL) | inactive | >7.8 | inactive | > 500 | inactive | 16 (≈ 5.65 µg/mL) | inactive | > 500 | > 500 | > 125 | inactive | inactive | inactive | > 500 | –
11 | CCSc1nc(N2CCOCC2)nc2ncn(Cc3ccc4ccccc4c3)c12 | – | 32 (≈ 13 µg/mL) | inactive | 4 (≈ 1.62 µg/mL) | inactive | 16.1 | inactive | 64 (≈ 26 µg/mL) | inactive | 4 (≈ 1.62 µg/mL) | inactive | > 500 | > 500 | 64.2 | inactive | inactive | inactive | 125 (≈ 50.7 µg/mL) | –
